According to ChEMBL document CHEMBL1123598, “Inactivation of thymidylate synthase at an alternate high-affinity binding site” (J Med Chem, 1987):

Target: T1, Thymidylate synthase (Lactobacillus casei) (UniProt P00469)
T1 sequence (whole entry): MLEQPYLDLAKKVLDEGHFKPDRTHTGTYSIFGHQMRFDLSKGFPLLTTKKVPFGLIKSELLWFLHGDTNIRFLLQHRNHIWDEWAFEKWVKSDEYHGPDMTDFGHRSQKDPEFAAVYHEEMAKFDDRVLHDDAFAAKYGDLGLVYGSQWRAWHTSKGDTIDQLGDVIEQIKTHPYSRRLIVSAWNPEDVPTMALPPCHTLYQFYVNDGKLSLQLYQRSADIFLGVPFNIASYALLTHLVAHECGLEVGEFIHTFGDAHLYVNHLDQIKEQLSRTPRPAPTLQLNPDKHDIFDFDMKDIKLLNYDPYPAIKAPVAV
Assay: Kinetic constant for the inactivation of Lactobacillus casei thymidylate synthase was determined at the concentration of 60 uM in the absence of substrate
Details: Lacticaseibacillus casei
Method in brief: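 Enzyme (sp act. 3.2 μM mg⁻¹ min⁻¹) incubated with inhibitor in 0.1 M phosphate buffer, pH 6.8, 30 °C, with no substrate or with substrate at the stated concentration. Aliquots were withdrawn at intervals and residual activity was measured with 50 μM substrate in a 60-s assay. k_obsd was taken from activity loss; k2 and Ka came from the double-reciprocal plot of 1/k_obsd vs 1/[inhibitor].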

k: 5 se-1
SMILES: CC1=CC(=O)c2ccccc2C1=O
